Among the data in ChEMBL document CHEMBL3244428, “Synthesis and antifungal properties of certain 7-alkylaminopyrazolo[1,5-a]pyrimidines” (J Med Chem, 1977) are MLC, MIC and Activity values, retold here.

Converted amounts (≈) assume the structure as drawn. The source made the active and inactive calls. The rule behind the calls is not given here. Some results are limits rather than exact numbers.

In series [1] the test system is Trichophyton mentagrophytes. Briefly: Fungicidal activity against Trichophyton mentagrophytes clinical isolate after 48 hrs by broth dilution method. The class given is functional. The procedure, abridged:
(§1)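 Broth dilution in chemically defined medium, with serial dilutions spanning 0.32 to 0.005 µmol/ml. Dermatophyte plates were read after 48 h at 30 °C.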
For orientation: Dilution methods test growth across graded concentrations, often in twofold steps.

The subject of series [2] is Trichophyton mentagrophytes. Briefly: Fungistatic activity against Trichophyton mentagrophytes clinical isolate after 48 hrs by broth dilution method. In kind it is functional. The essentials: as §1
Series [3] relates to Cavia porcellus. Kind of series: Toxicity in guinea pig skin assessed as erythema administered topically bid measured on day 6. The class given is organism-based. Particulars: in vivo, topical_or_ocular. The procedure, abridged:
(§2)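 Intact or abraded skin of uninfected guinea pigs was treated topically with 1.0% w/v compound. The vehicle was either a solution of propylene glycol (20%), 70% sorbitol (3%) and ethanol (78%) or a petrolatum ointment. Skin was scored for erythema and scaling up to day 6, against vehicle-treated controls.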

The subject of series [4] is Trichophyton mentagrophytes. Kind of series: Antifungal activity against Trichophyton mentagrophytes infected in guinea pig assessed as cure rate of dermal infection at nonirritating dose administered topically bid started on day 3 post infection continued for 8 days measured every other day through day 14 relative to vehicle-treated control. The class given is functional, organism-based. The essentials: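 Guinea pig T. mentagrophytes skin infection model, treated topically. Compounds were given at non-irritating concentrations, either as a w/v solution in propylene glycol (20%), 70% sorbitol (3%) and ethanol (78%) or in a petrolatum ointment. Treated animals were compared with infected, vehicle-only controls.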

The subject of series [5] is Cavia porcellus. Briefly: Toxicity in guinea pig skin assessed as scaling administered topically bid measured on day 6. The class given is organism-based. Particulars: in vivo, topical_or_ocular. The procedure, abridged: as §2
In series [6] the test system is Cavia porcellus. Briefly: Toxicity in guinea pig assessed as skin irritation administered topically bid measured on day 6. In kind it is organism-based. Particulars: in vivo, topical_or_ocular. The essentials:
as §2

Where [7] appears, read: Trichophyton mentagrophytes, 48 h, read-out: MIC.

Consider `CCCCCCCNc1cc(C)nc2ccnn12`, for which the MLC in series [1] amounted to 320 µM (≈ 78.8 µg/mL). In series [2] (setting [7]), the MIC was 40 µM (≈ 9.85 µg/mL).

In turn, `CCN(CC)c1cc(C)nc2ccnn12` showed an MLC in series [1] above 320 µM. Also, the minimum inhibitory concentration (MIC) in series [2] (setting [7]) was above 320 µM.

On to `CCCCCCCCCCNc1cc(Cl)nc2ccnn12`, for which the MLC in series [1] is above 320 µM. Moreover, the MIC in series [2] (setting [7]) is above 320 µM.

For the molecule `Cc1cc(NCc2ccc(Cl)cc2Cl)n2nccc2n1`, the MLC in series [1] was above 320 µM. Moreover, the MIC in series [2] (setting [7]) was 40 µM (≈ 12.3 µg/mL).

In series [1], `CCCCCCCCNc1cc(C)nc2c(C(=O)OCC)cnn12` gave an MLC above 320 µM. Moreover, in series [2] (setting [7]), the minimum inhibitory concentration (MIC) was found to be 320 µM (≈ 106 µg/mL).

Turning to `CCCCCCCCNc1ccnc2ccnn12.Cl`, the Activity entry in the series with Cavia porcellus [3] and with Cavia porcellus [5] was “Toxic” in each case. The molecule further returned an MLC in series [1] of 80 µM. The outcome in series [4] was inactive. Also, the minimal inhibitory concentration (MIC) in series [2] (setting [7]) was 10 µM.

With `CCCCCCCCNc1cc(C)nc2ccnn12` [listing 1 of 2 here], the outcome in series [4] was inactive.

Turning to `Cc1cc(NCCCN2CCOCC2)n2nccc2n1.Cl`, the MLC in series [1] was 320 µM. Also, the MIC in series [2] (setting [7]) is above 320 µM.

As to `Cc1cc(NCC(=O)O)n2nccc2n1`, the MLC in series [1] was above 320 µM. For the same molecule, the minimal inhibitory concentration (MIC) in series [2] (setting [7]) is above 320 µM.

For `CCCCCCCCNc1cc(C)nc2ccnn12` [listing 2 of 2 here], the Activity entry with Cavia porcellus [3] and in the series with Cavia porcellus [5] was “Toxic” in each case. Moreover, the MLC in series [1] was found to be 160 µM (≈ 41.7 µg/mL). Moreover, the minimal inhibitory concentration (MIC) in series [2] (setting [7]) is 20 µM (≈ 5.21 µg/mL).

With `CCCCCCCCNc1cc(C(C)C)nc2ccnn12`, the MLC in series [1] was above 320 µM. Also, the minimal inhibitory concentration (MIC) in series [2] (setting [7]) turned out to be 20 µM (≈ 5.77 µg/mL).

In series [1], `CCCCCCCCNc1c(C)c(C)nc2ccnn12` registered an MLC above 320 µM. Also, the minimal inhibitory concentration (MIC) in series [2] (setting [7]) came out at 10 µM (≈ 2.74 µg/mL).

Regarding `CCCCCCCCNc1cc(C)nc2ccnn12.Cl`, the Activity result in the series on Cavia porcellus [3] and in the series with Cavia porcellus [5] was “Toxic” throughout. Also, the MLC in series [1] was 160 µM. Also, the minimum inhibitory concentration (MIC) in series [2] was 20 µM.

The molecule `CCCCCCCCNc1cc(C(=O)OCC)nc2ccnn12` came in with an MLC in series [1] above 320 µM. Besides, the MIC in series [2] (setting [7]) came out at 320 µM (≈ 102 µg/mL).

On to `CCCCCCCCNc1c(C)c(Cl)nc2ccnn12`, for which the MLC in series [1] was above 320 µM. For the same molecule, in series [2] (setting [7]), the MIC is above 320 µM.

For the molecule `CCCCCCCCCCNc1cc(C)nc2ccnn12`, in series [1], the MLC was above 320 µM. The MIC in series [2] (setting [7]) turned out to be 40 µM (≈ 11.5 µg/mL).

As for `CCCCCCCC/C=C/CCCCCCCCNc1cc(C)nc2c(Br)cnn12`, the MLC in series [1] turned out to be 20 µM (≈ 9.55 µg/mL). In series [4], the result was Active. Further, in series [2] (setting [7]), the MIC worked out at 10 µM (≈ 4.78 µg/mL).

`Cc1cc(N2CCCCC2)n2nccc2n1`: the MLC in series [1] was above 320 µM. Moreover, in series [2] (setting [7]), the minimum inhibitory concentration (MIC) is above 320 µM.

The molecule `CCCNc1cc(C)nc2c(Br)cnn12` had an MLC in series [1] of 320 µM (≈ 86.1 µg/mL). Moreover, in series [2] (setting [7]), the MIC is 80 µM (≈ 21.5 µg/mL).

Regarding `CCCCCCCCSc1cc(C)nc2ccnn12`, the MLC in series [1] is 160 µM (≈ 44.4 µg/mL). In addition, the Activity entry in the series on Cavia porcellus [6] was “Toxic”. In series [2] (setting [7]), the minimum inhibitory concentration (MIC) came out at 20 µM (≈ 5.55 µg/mL).

For the molecule `CCCCCCCC/C=C/CCCCCCCCNc1cc(C)nc2ccnn12`, the Activity entry in the series with Cavia porcellus [3] and in the series on Cavia porcellus [5] was “Toxic” each time. Moreover, the MLC in series [1] came to 10 µM (≈ 3.99 µg/mL). In series [4], the outcome was inactive. In series [2] (setting [7]), the MIC came to 5 µM (≈ 1.99 µg/mL).

As for `CCCCCCNc1cc(C)nc2ccnn12`, the MLC in series [1] worked out at 320 µM (≈ 74.3 µg/mL). The MIC in series [2] (setting [7]) turned out to be 40 µM (≈ 9.29 µg/mL).

Take `CCCCCCCCNc1cc(Cl)nc2ccnn12`: the MLC in series [1] was 320 µM (≈ 89.9 µg/mL). For the same molecule, the MIC in series [2] (setting [7]) worked out at 20 µM (≈ 5.62 µg/mL).

The term MIC denotes the lowest concentration that inhibits growth of the organism.
